Measurements of several laboratories.
Compare with care: the assays were run in different laboratories.
PDGFRA: Platelet-derived growth factor receptor alpha (PDGFRA, Homo sapiens, UniProt P16234)
PDGFRA D842V: Platelet-derived growth factor receptor alpha (PDGFRA, Homo sapiens, UniProt P16234, D842V)

For COc1cc2ncnc(Nc3ccc(Oc4ccccc4)cc3C)c2cc1OC, the inhibition was 9% (PDGFRA; enzyme activity, inhibitor; 1 µM).
Cc1nc(Cc2cccc(C(F)(F)F)c2)sc1-c1ccc(C(N)=O)nc1 gave a remaining binding of 88% (PDGFRA; cell-free assay, competition with immobilised ligand; 1 µM).
With Cc1cc(NC(=O)c2cccc3cc(-c4cccc5[nH]nc(N)c45)ccc23)ccc1F the activity vs control was 92% (PDGFRA; enzyme activity, inhibitor; 0.1 µM).
CNC(=O)c1cc(Oc2ccc(NC(=O)Nc3ccc(Cl)c(C(F)(F)F)c3)cc2)ccn1 gave an inhibition of 99% (PDGFRA D842V; enzyme activity, inhibitor; 10 µM).
For COc1cc(-c2cc(-c3ccc(N4CCNCC4)cc3)cnc2N)cc(OC)c1OC, the inhibition was 45% (Platelet-derived growth factor receptor alpha (PDGFRA, Homo sapiens, UniProt P16234, V561D); enzyme activity, inhibitor; 0.1 µM).
COc1cc2ncnc(Nc3ccc(Oc4ccccc4)c(C)c3C)c2cc1OC gave an inhibition of 3% (PDGFRA D842V; enzyme activity, inhibitor; 1 µM).
O=C1NC(=O)c2cc(Nc3ccc(F)cc3)c(Nc3ccc(F)cc3)cc21 gave a remaining signal of 101% (PDGFRA; cell-free assay, inhibitor; 0.5 µM).
With Cc1ccc(C(=O)NCc2ccsc2)cc1C#Cc1cn(C(C)C)c2ncnc(N)c12 the activity vs control was 4% (PDGFRA; enzyme activity, inhibitor; 1 µM).
For CC/C(=N\NC(=O)NCc1cccc(O)c1)c1ccc(O)c(C)c1O, the inhibition was -0.2% (Platelet-derived growth factor receptor alpha (PDGFRA, Homo sapiens, UniProt P16234, T674I); enzyme activity, inhibitor; 0.1 µM).
For C[C@@H]1CN(c2cc(-c3nn(C)c4ccc(OC5(C)CC5)cc34)ncn2)C[C@H](C)O1, the remaining binding was 83% (PDGFRA; cell-free assay, competition with immobilised ligand; 1 µM).
CS(=O)(=O)CCNCc1ccc(-c2ccc3ncnc(Nc4ccc(OCc5cccc(F)c5)c(Cl)c4)c3c2)o1 gave a remaining signal of 108% (PDGFRA; cell-free assay; 0.5 µM).
The remaining binding of CNC(=O)Nc1ccc2c(c1)[C@@]1(CC2)OC(=O)N(CC(=O)N(Cc2ccc(F)cc2)[C@@H](C)C(F)(F)F)C1=O is reported as 83% (PDGFRA; cell-free assay, competition with immobilised ligand; 1 µM).
For Cc1ccc(NC(=O)c2ccc(C)c(C(F)(F)F)c2)cc1C#Cc1nn(C2CCC(O)CC2)c2ncnc(N)c12 (stereo not shown), the remaining signal was 60% (PDGFRA; cell-free assay, inhibitor; 10 µM).
The remaining activity of CC(C)(O)[C@H]1CC[C@H](Nc2ccc3ncc(-c4cccc(C(F)(F)F)c4)n3n2)CC1 is reported as 44.5% (PDGFRA; enzyme activity, inhibitor; 1 µM).
Oc1ccc(-c2nc(-c3ccncc3)c(-c3ccc(F)cc3)[nH]2)cc1 gave a remaining signal of 98.8% (PDGFRA; cell-free assay; 0.5 µM).
CN([C@@H]1CCc2c(CC(=O)O)c3cc(S(C)(=O)=O)ccc3n2C1)S(=O)(=O)c1ccc(F)cc1 has a remaining binding of 100% (PDGFRA; cell-free assay, competition with immobilised ligand; 1 µM).
The remaining activity of O=C(Nc1cnn(-c2csc(C(=O)NC3COC3)c2)c1)Nc1c(F)cccc1Cl is reported as 107% (PDGFRA; enzyme activity, inhibitor; 5 µM).
The activity vs control of COc1cc(/C=C/C(=O)CC(=O)/C=C/c2ccc(O)c(OC)c2)ccc1O is reported as 92% (PDGFRA; enzyme activity, inhibitor; 1 µM).
For N#CC1(c2ccccn2)CCN(Cc2cc(C(=O)N3CCCC3)c(=O)n3ccccc23)CC1, the remaining binding was 97% (PDGFRA; cell-free assay, competition with immobilised ligand; 1 µM).
CCCOc1ccc(OC)c(F)c1C(=O)c1ccc(C(=O)N[C@@H]2CNC[C@H]2NC(=O)c2ccc3[nH]ncc3c2)cc1 has a remaining activity of 12% (PDGFRA D842V; enzyme activity, inhibitor; 10 µM).
With CC(C)(C)c1nc2c(s1)c1nc(N)ncc1c1ccc(NS(=O)(=O)c3c(F)cccc3F)c(F)c12 the remaining activity was 97% (PDGFRA; enzyme activity, inhibitor, radiometric; 1 µM).
For N#CCCc1ccc2c(c1)-c1[nH]c3ccc([N+](=O)[O-])cc3c1CC(=O)N2, the remaining signal was 87.4% (PDGFRA; cell-free assay; 0.5 µM).
Cc1nccc(COC(=O)N2C[C@@H]3[C@@H](CNC(=O)c4ccc5[nH]nnc5c4)[C@@H]3C2)n1 gave a remaining binding of 80% (PDGFRA; cell-free assay, competition with immobilised ligand; 1 µM).
For Cc1cnc(NC2CCOCC2)nc1-n1cnc(C(=O)NC(CN)c2cc(F)cc(Cl)c2)c1 (stereo not shown), the remaining activity was 104% (PDGFRA D842V; enzyme activity, inhibitor, radiometric; 1 µM).
CN(C)c1ncnc(-c2ccc3nc(Nc4cc(CN5CCN(C(=O)CC(F)(F)F)CC5)ccn4)[nH]c3c2)c1Cl has a remaining binding of 61% (PDGFRA; cell-free assay, competition with immobilised ligand; 1 µM).
For Cc1ccc(C(=O)Nc2ccc(CN3CCN(C)CC3)c(C(F)(F)F)c2)cc1C#Cc1cnc2cccnn12, the remaining activity was 5.3% (PDGFRA; enzyme activity, inhibitor; 23.5 nM).
For COc1ccc2c(c1)O[C@H](c1ccc(OC)c(OC)c1)C[C@@H]2NC(=O)C1(c2ccc3c(c2)OC(F)(F)O3)CC1, the remaining binding was 87% (PDGFRA; cell-free assay, competition with immobilised ligand; 1 µM).
FC(F)(F)Oc1cccc(-c2cnc3ccc(-c4ccncc4)nn23)c1 gave an activity vs control of 49% (PDGFRA; enzyme activity, inhibitor, radiometric; 5 µM).
